This passage reports ED50 and Ki results from ChEMBL document CHEMBL1127368, “Selective kappa-opioid agonists: synthesis and structure-activity relationships of piperidines incorporating on oxo-containing acyl group” (J Med Chem, 1994).

Experiment [1] concerns Mus musculus. The experiment in a line: Tested for in vivo antinociceptive activity in mouse abdominal constriction assay. It is filed as functional. To be noted: Abdomen. In outline: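 Mice of 20-35 g. Abdominal constriction induced with phenyl-p-benzoquinone. Ten animals per dose. ED50 with 95% confidence intervals obtained by regression analysis.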
In experiment [2] the test system is Mus musculus. The experiment in a line: Tested for in vivo antinociceptive activity in mouse tail-flick assay. The format is functional. In outline: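 Tail-flick antinociception in mice of 20-35 g. Ten animals per dose. ED50 with 95% confidence intervals obtained by probit analysis.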
On the technique in general: Hot-plate and tail-flick tests time the reaction to a heat stimulus.

Experiment [3] addresses Kappa-type opioid receptor (Mus musculus, UniProt P33534). Briefly: Evaluated for the binding affinity at kappa receptor.
Experiment [4] deals with Mus musculus. The experiment in a line: Tested for in vivo locomotor impairment/sedation in mouse rotarod test. It is filed as functional. Put shortly:
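Locomotor impairment/sedation measured on a rotarod in mice of 20-35 g. Ten animals per dose. ED50 with 95% confidence intervals obtained by regression analysis.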

In experiment [5] the target is Delta-type opioid receptor (Mus musculus, UniProt P32300). Briefly: Evaluated for the binding affinity at delta receptor.
Delta-type opioid receptor, sequence (P32300 whole entry): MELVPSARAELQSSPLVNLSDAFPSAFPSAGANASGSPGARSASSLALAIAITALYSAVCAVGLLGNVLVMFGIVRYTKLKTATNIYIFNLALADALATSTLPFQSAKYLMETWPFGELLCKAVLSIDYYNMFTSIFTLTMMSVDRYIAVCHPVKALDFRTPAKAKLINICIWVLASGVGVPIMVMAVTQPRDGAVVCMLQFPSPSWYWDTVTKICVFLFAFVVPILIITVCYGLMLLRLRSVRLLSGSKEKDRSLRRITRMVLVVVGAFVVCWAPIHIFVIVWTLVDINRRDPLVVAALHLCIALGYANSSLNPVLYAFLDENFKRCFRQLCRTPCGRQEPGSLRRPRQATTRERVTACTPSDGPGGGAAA
In a further experiment the target is Mu-type opioid receptor (Mus musculus, UniProt P42866). Briefly: Evaluated for the binding affinity at mu receptor.
Mu-type opioid receptor, sequence (P42866 whole entry): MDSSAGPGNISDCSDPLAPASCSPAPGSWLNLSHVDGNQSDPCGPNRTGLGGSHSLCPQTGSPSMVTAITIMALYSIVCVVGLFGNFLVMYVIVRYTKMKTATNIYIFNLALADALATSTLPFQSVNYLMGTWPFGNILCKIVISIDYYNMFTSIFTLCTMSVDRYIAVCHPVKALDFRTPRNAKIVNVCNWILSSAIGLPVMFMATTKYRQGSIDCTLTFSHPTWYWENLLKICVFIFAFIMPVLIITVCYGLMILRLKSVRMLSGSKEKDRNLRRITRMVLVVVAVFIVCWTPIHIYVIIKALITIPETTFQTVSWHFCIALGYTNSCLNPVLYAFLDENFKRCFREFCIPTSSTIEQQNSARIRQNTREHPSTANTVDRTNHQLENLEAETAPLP
For experiment [6], the target named is Sigma non-opioid intracellular receptor 1 (Mus musculus, UniProt O55242). Briefly: Evaluated for the binding affinity at sigma receptor.
Sigma non-opioid intracellular receptor 1, sequence (O55242 whole entry): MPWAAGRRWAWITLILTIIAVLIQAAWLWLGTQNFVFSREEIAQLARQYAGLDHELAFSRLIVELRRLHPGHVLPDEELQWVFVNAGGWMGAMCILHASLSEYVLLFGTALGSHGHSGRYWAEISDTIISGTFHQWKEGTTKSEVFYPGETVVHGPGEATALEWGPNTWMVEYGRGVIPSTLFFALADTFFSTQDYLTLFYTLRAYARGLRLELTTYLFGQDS
The test system of experiment [7] is Rattus norvegicus. Briefly: Tested for in vivo antinociceptive activity in rat abdominal constriction. To be noted: Abdomen. The format is functional. In outline: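 Male SD rats, 180-350 g. Abdominal constriction induced with phenyl-p-benzoquinone. Ten animals per dose. ED50 with 95% confidence intervals obtained by probit analysis.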
Experiment [8] relates to Rattus norvegicus. Briefly: Tested for in vivo locomotor impairment/sedation in rat rotarod. The format is functional. Put shortly: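 Male SD rats, 180-350 g. Trained in six 5-min sessions over 2 days. Rotarod accelerated from 3 to 30 rpm across five sessions. Ten animals per dose. ED50 with 95% confidence intervals obtained by regression analysis.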
In experiment [9] the test system is Rattus norvegicus. The experiment in a line: Tested for in vivo antinociceptive activity in rat abdominal constriction assay. To be noted: Abdomen.

Kappa-type opioid receptor, sequence (P33534 whole entry): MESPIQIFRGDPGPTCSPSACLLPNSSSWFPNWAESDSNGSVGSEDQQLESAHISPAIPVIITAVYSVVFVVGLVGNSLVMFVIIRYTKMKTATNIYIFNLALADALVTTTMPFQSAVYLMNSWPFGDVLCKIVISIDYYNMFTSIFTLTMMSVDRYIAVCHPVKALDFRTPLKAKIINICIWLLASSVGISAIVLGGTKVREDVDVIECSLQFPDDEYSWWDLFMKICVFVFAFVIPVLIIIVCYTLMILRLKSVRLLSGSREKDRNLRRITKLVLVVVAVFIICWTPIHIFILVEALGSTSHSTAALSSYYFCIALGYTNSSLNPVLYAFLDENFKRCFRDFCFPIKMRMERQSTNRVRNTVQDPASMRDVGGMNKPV

As to `C=CCN(C)C[C@@H]1CCCCN1C(=O)Cc1ccc2c(c1)CCCC2=O`, the figures for the median effective dose (ED50) in the experiment with Mus musculus [1], with Mus musculus [2] and in the experiment with Mus musculus [4] were 0.37 µmol/kg, 3.42 µmol/kg and 8.66 µmol/kg, respectively. In addition, the affinity in [3] corresponds to a Ki of 19.2 nM.
As to `O=C1CCCc2cc(CC(=O)N3CCCC[C@H]3CN3CCCC3)ccc21`, the median effective dose (ED50) (in general, the midpoint of the dose-response relation) with Mus musculus [1] was determined as 0.35 µmol/kg; with Mus musculus [2] it was 0.59 µmol/kg. The Ki (usually a dissociation constant, usually derived from enzyme kinetics or from competition with a known ligand) in experiment [3] was found to be 7.6 nM.
Regarding `CCCN(C)C[C@@H]1CCCCN1C(=O)Cc1ccc2c(c1)CCCC2=O`, the ED50 was 0.62 µmol/kg with Mus musculus [1], 6.81 µmol/kg in the experiment with Mus musculus [2] and 7.99 µmol/kg in the experiment on Mus musculus [4]. The Ki in experiment [3] amounted to 22.2 nM.
Turning to `O=C(Cc1ccc2c(c1)CCCC2)N1CCCC[C@H]1CN1CCCC1`, the ED50 in the experiment on Mus musculus [1] came out at 0.57 µmol/kg; with Mus musculus [2], 2.67 µmol/kg. This compound came in with a Ki in experiment [3] of 0.81 nM.
`CC(C)N(C)C[C@@H]1CCCCN1C(=O)Cc1ccc2c(c1)CCCC2=O`: the ED50 stood at 0.22 µmol/kg with Mus musculus [1], 1.2 µmol/kg in the experiment on Mus musculus [2] and 1.02 µmol/kg with Mus musculus [4]. In experiment [3], this compound displayed a Ki of 4.07 nM.
As to `O=C1CCCc2ccc(CC(=O)N3CCCC[C@H]3CN3CCCC3)cc21`, the ED50 is around 1 µmol/kg in the experiment on Mus musculus [1] and above 3 µmol/kg with Mus musculus [2]. In addition, in experiment [3], the inhibition constant (Ki) amounted to 5.61 nM.
For the compound `CCN(C)C[C@@H]1CCCCN1C(=O)Cc1ccc2c(c1)CCCC2=O`, the values for the median effective dose (ED50) in the experiment with Mus musculus [1], in the experiment with Mus musculus [2] and in the experiment with Mus musculus [4] were 0.18 µmol/kg, 1.77 µmol/kg and 2.3 µmol/kg, respectively. This compound came in with a Ki in [3] of 10.3 nM.
For `CN(C[C@@H]1CCCCN1C(=O)Cc1ccc2c(c1)CCCC2=O)C1CCCC1`, the 50% effective dose (ED50) in the experiment with Mus musculus [1] amounted to 0.55 µmol/kg; in the experiment on Mus musculus [2] it was 6.34 µmol/kg; with Mus musculus [4] it was 10 µmol/kg. Besides, the Ki in experiment [3] was 20 nM.
For `CCN(CC)C[C@@H]1CCCCN1C(=O)Cc1ccc2c(c1)CCCC2=O` the same measures were 1.2 µmol/kg, 12.6 µmol/kg, 23.7 µmol/kg and 80.3 nM.
For the compound `CN(C)C[C@@H]1CCCCN1C(=O)Cc1ccc2c(c1)CCCC2=O`, the ED50 worked out at 0.47 µmol/kg in the experiment with Mus musculus [1]; 2.15 µmol/kg in the experiment on Mus musculus [2]; 0.73 µmol/kg in the experiment on Rattus norvegicus [7]; 5.1 µmol/kg in the experiment with Mus musculus [4]; 26.5 µmol/kg with Rattus norvegicus [8]. The inhibition constant Ki is above 100 nM in experiment [5], 6790 nM on Mu-type opioid receptor, 1210 nM in [6] and 47 nM in [3].
Turning to `CN(C[C@@H]1CCCCN1C(=O)Cc1ccc2c(c1)CCCC2=O)C1CC1`, the results for the 50% effective dose (ED50) with Mus musculus [1], in the experiment with Mus musculus [2] and in the experiment with Mus musculus [4] were 0.4 µmol/kg, 7.85 µmol/kg and 13.7 µmol/kg, respectively. The compound further yielded a Ki in experiment [3] of 52.1 nM.
Consider `CN(CC1CC1)C[C@@H]1CCCCN1C(=O)Cc1ccc2c(c1)CCCC2=O`, for which the ED50 in the experiment on Mus musculus [1] was determined as 1.36 µmol/kg; in the experiment with Mus musculus [2], 16.5 µmol/kg; with Mus musculus [4] it was 16.6 µmol/kg. In experiment [3], the inhibition constant (Ki) was found to be 30.4 nM.
The corresponding values for `C#CCN(C)C[C@@H]1CCCCN1C(=O)Cc1ccc2c(c1)CCCC2=O` are 0.16 µmol/kg, 5.11 µmol/kg, 4.12 µmol/kg and 6.24 nM.
For `O=C1CCCCc2cc(CC(=O)N3CCCC[C@H]3CN3CCCC3)ccc21`, the figures for the ED50 with Mus musculus [1] and in the experiment with Mus musculus [2] were above 1.5 µmol/kg and above 3 µmol/kg, respectively. In experiment [3], this compound had an inhibition constant Ki of 5.44 nM.
The compound `CN(C[C@@H]1CCCCN1C(=O)Cc1ccc2c(c1)CCCC2=O)C(C)(C)C` had an ED50 in the experiment on Mus musculus [2] above 30 µmol/kg. The same compound registered an inhibition constant Ki in [3] above 100 nM.
Consider `CN(C[C@@H]1CCCCN1C(=O)Cc1ccc2c(c1)CCCC2=O)C1CCC1`, for which the 50% effective dose (ED50) came out at 0.34 µmol/kg in the experiment with Mus musculus [1], 1.45 µmol/kg with Mus musculus [2] and 3.32 µmol/kg in the experiment on Mus musculus [4]. Also, in experiment [3], the inhibition constant Ki is 34.8 nM.
Regarding `O=C1CCc2cc(CC(=O)N3CCCC[C@H]3CN3CCCC3)ccc21`, the ED50 in the experiment with Mus musculus [1] was above 1.5 µmol/kg; in the experiment on Mus musculus [2], above 30 µmol/kg. The Ki in [3] is 7.93 nM.
For the compound `O=C1CCCc2sc(CC(=O)N3CCCC[C@H]3CN3CCCC3)cc21`, the median effective dose (ED50) amounted to 1.41 µmol/kg with Mus musculus [1] and 13.5 µmol/kg in the experiment on Mus musculus [2]. Further, the Ki in experiment [3] turned out to be 6.54 nM.
Regarding `O=C(Cc1ccc(C(F)(F)F)cc1)N1CCCC[C@H]1CN1CCCC1`, the ED50 amounted to 0.1 µmol/kg in the experiment with Mus musculus [1]; 0.32 µmol/kg with Mus musculus [2]; 0.11 µmol/kg in the experiment on Rattus norvegicus [7]; 0.28 µmol/kg in the experiment with Mus musculus [4]; 0.35 µmol/kg in the experiment with Rattus norvegicus [8]. In addition, the inhibition constant Ki in experiment [3] is 0.64 nM.
`CN1CC[C@]23c4c5ccc(O)c4O[C@H]2[C@@H](O)C=C[C@H]3[C@H]1C5` [MORPHINE]: the ED50 turned out to be 1.34 µmol/kg in the experiment on Mus musculus [1], 9.8 µmol/kg in the experiment with Mus musculus [2] and 0.86 µmol/kg with Rattus norvegicus [9].
